This is an account of results in publication PMC4245164 (ACS Chemical Biology, 2014).

Molecules are shown by their SMILES.

Assay [1] deals with Pmp22. Kind of assay: S16 GLuc and secNLuc Pmp22 reporter qHTS follow-up assays. The class given is cell-based, rat. The note with it: for potency on Pmp22 expression: data not shown; for effect on reporter activity: GLuc and secNLuc reporters.
In assay [2] the test system is Pmp22. The assay is described as follows: S16 secNLuc reporter cell assay. The assay is classed as cell-based, rat.
Another assay has as its system CMT1A patients. The note with it: human clinical trials; cited from earlier work.
Another assay concerns PMP22 regulatory element. The assay is described as follows: S16 intronic enhancer FLuc reporter assay. The assay is classed as cell-based, rat. The note with it: retest after completion of the study. The method in brief: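 S16 cells carrying a randomly integrated firefly luciferase reporter driven by the Pmp22 intronic enhancer were retested with test compound after the main study. Data are shown with standard deviation of two replicates.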
Background: A reporter such as luciferase makes a cellular process visible.

The test system of assay [3] is major myelin genes and their regulators. The assay is described as follows: Quantitative RT-PCR of co-regulated myelin genes and regulators in S16 cells. The note with it: qRT-PCR, 1 or 10 nM, 24 h. The assay is classed as cell-based, rat. The method in brief: (§1)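 S16 rat Schwann cells were plated at 2×10^5 cells/well in 6-well plates. They were treated for 24 h with test compound at 1 nM or 10 nM, or with DMSO (0.6%) only. RNA was purified and reverse-transcribed to cDNA. qPCR used SYBR green reactions or Taqman-based custom microfluidic arrays. Data were normalized to ActB and expressed relative to the untreated sample, set to 1 for each gene.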
In general terms: Real-time PCR tracks product formation cycle by cycle.

In assay [4] the test system is Pmp22. Kind of assay: Quantitative RT-PCR of endogenous Pmp22 in S16 cells. The assay is classed as cell-based, rat. The note with it: qRT-PCR, 1 or 10 nM, 24 h. The method in brief:
as §1

For the compound `COc1ccc2c(c1)c(C1=C(c3c[nH]c4ccccc34)C(=O)NC1=O)cn2CCCN(C)C` [Go 6983], in the assay on Pmp22 [1], the “potency on Pmp22 expression” value was “lack of potency”.

As for `CCCCCCCCCCCCCC(=O)O[C@@H]1[C@@H](C)[C@@]2(O)[C@@H](C=C(CO)C[C@]3(O)C(=O)C(C)=C[C@@H]23)[C@@H]2C(C)(C)[C@]12OC(C)=O` [PMA, Phorbol 12-myristate 13-acetate], in the assay on Pmp22 [2] (nanomolar levels, 24 h, secNLuc S16 cell line), the “effect on Pmp22 reporter expression” value is recorded as “repression”. For the compound `O=C1O[C@H]([C@@H](O)CO)C(O)=C1O` [ascorbic acid], the “effect in CMT1A patients” value in the assay on CMT1A patients is reported as “have not shown a significant effect”.

Take `CCC/C=C/C=C/C(=O)O[C@H]1/C(=C/C(=O)OC)C[C@H]2C[C@H]([C@@H](C)O)OC(=O)C[C@H](O)C[C@@H]3C[C@H](OC(C)=O)C(C)(C)[C@](O)(C[C@@H]4C/C(=C/C(=O)OC)C[C@H](/C=C/C(C)(C)[C@]1(O)O2)O4)O3` [bryostatin, Bryostatin 1]: the “effect in the intronic FLuc assay” value in the assay with PMP22 regulatory element is “no inhibitory effect”. In assay [3], the Myelin-associated glycoprotein expression entry is “decline to a greater degree than Pmp22”, the Periaxin expression result is “decline to a greater degree than Pmp22” and the “expression of most of the other tested genes” value is “not affected”. In addition, the “Pmp22 expression relative to untreated S16 cells” value with Pmp22 [4] is reported as at most 50%. Further, the “efficacy relative to the control, bortezomib” value in the assay with Pmp22 [2] (S16 NLuc assay, full titration response profile) is “partial efficacy”.

For the compound `Cn1cc(C2=C(c3cn(C4CCN(Cc5ccccn5)CC4)c4ccccc34)C(=O)NC2=O)c2ccccc21` [enzastaurin], in the assay with Pmp22 [1], the “potency on Pmp22 expression” value is “lack of potency”. With `CC(=O)[C@@]1(O)CC[C@H]2[C@@H]3CCC4=CC(=O)CC[C@]4(C)C3(F)[C@@H](O)C[C@@]21C` (stereo partly drawn) [flugestone], in the assay with Pmp22 [1], the “effect on reporter activity” value was “increasing reporter activity”. The same measure, in the same setting: the same measure for `CC#C[C@]1(O)CC[C@H]2[C@@H]3CCC4=CC(=O)CCC4=C3[C@@H](c3ccc(N(C)C)cc3)C[C@@]21C` [mifepristone]: “marginal effect”.
